One block for each compound: values may come before it.
Tests used:
[1] = Unbound intrinsic clearance in human hepatocytes assessed per million cells; assay type: ADME, cell-based, Hepatocyte
[2] = Unbound intrinsic clearance in mouse hepatocytes assessed per million cells; assay type: ADME, cell-based, Hepatocyte
[3] = molecular target: T1, Hepatocyte growth factor receptor (Homo sapiens, UniProt P08581); experiment: Inhibition of c-Met (unknown origin) using poly Glu-Tyr as substrate preincubated for 10 mins followed by ATP addition by phosphoenolpyruvate/pyruvate kinase/lactate dehydrogenase coupled radiometric assay
T1 sequence (P08581 whole entry): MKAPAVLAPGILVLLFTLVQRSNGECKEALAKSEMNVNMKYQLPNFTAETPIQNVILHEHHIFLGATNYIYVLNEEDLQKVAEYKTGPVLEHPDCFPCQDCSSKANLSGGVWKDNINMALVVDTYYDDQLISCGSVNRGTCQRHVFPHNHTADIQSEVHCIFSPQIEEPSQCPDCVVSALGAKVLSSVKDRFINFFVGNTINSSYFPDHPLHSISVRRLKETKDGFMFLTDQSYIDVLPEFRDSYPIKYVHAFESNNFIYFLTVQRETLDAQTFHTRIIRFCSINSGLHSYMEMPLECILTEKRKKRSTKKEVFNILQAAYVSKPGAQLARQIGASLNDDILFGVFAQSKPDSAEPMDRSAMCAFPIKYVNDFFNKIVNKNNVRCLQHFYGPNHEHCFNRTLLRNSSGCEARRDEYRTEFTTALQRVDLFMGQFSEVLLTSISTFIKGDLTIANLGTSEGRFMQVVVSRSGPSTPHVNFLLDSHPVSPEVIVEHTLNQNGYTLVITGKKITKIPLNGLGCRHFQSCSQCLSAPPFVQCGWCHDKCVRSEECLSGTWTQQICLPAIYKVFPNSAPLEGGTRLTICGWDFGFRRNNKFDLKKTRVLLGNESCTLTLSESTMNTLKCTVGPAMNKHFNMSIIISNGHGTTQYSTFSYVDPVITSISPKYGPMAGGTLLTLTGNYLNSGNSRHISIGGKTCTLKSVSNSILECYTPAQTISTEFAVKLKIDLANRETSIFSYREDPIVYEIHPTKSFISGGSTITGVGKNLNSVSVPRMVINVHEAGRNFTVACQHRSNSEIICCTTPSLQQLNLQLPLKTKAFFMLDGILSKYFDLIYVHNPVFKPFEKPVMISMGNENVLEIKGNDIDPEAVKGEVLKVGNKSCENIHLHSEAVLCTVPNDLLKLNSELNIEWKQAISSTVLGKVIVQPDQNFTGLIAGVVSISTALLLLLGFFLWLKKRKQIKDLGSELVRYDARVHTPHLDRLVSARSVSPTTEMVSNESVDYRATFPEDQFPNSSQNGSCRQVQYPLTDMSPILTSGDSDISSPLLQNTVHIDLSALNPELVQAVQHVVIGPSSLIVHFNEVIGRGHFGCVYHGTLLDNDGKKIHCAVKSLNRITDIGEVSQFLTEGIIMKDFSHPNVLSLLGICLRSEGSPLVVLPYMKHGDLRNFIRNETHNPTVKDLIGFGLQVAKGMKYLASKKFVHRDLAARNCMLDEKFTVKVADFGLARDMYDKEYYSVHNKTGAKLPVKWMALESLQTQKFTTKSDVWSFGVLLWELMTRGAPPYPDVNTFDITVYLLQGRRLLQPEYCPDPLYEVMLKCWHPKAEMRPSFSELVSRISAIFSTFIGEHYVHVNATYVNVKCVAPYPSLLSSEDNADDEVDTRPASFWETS

[4] = molecular target: T1, Hepatocyte growth factor receptor; experiment: Inhibition of c-MET in human SNU-5 cells measured after 6 hrs by steady-glo luciferase reporter gene assay; assay type: cell-based
[5] = Stability in human liver microsomes after 30 mins
[6] = Stability in rat liver microsomes after 30 mins
[7] = molecular target: cGMP-inhibited 3',5'-cyclic phosphodiesterase 3A (Homo sapiens, UniProt Q14432); experiment: Inhibition of recombinant human N-terminal GST/His-tagged PDE3A (669 to 1141 residues) expressed in baculovirus infected Sf9 insect cells using iFL-cAMP as substrate preincubated for 15 mins followed by substrate addition and measured after 40 mins by fluorescence assay
cGMP-inhibited 3',5'-cyclic phosphodiesterase 3A, sequence (Q14432 whole entry, the tested form may be a part): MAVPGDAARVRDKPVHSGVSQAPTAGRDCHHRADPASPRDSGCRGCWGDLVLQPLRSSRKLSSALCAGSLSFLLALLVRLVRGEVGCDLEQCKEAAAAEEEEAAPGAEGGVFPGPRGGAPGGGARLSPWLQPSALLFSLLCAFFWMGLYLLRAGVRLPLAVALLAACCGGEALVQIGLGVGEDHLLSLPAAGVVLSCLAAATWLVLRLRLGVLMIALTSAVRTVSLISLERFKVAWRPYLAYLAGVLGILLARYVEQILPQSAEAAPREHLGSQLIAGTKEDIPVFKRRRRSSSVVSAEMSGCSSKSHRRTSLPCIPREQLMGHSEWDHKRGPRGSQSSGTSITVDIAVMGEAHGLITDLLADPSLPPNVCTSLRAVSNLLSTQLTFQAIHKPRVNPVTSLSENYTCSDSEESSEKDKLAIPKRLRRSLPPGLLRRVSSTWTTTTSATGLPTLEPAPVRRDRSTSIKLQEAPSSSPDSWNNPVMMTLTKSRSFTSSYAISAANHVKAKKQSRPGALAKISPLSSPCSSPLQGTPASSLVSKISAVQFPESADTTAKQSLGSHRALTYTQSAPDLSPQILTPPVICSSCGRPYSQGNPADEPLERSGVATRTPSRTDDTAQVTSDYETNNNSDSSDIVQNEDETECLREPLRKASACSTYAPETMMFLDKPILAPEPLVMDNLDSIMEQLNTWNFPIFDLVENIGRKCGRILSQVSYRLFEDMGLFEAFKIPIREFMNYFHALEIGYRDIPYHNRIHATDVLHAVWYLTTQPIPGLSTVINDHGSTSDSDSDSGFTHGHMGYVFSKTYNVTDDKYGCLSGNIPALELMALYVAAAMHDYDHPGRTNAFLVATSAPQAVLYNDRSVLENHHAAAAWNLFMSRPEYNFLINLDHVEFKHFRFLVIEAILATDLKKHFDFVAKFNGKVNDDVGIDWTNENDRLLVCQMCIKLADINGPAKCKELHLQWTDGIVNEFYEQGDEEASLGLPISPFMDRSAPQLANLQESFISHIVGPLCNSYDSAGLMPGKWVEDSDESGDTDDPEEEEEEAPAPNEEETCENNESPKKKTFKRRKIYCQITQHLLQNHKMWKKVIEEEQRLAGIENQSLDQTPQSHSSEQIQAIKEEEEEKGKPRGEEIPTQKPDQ

Homo sapiens = species on record: Homo sapiens; experiment: Selectivity ratio of IC50 for inhibition of recombinant human N-terminal GST/His-tagged PDE3A (669 to 1141 residues) expressed in baculovirus infected Sf9 insect cells to IC50 for inhibition of c-MET in human SNU-5 cells
[8] = Stability in rat hepatocytes after 30 mins; assay type: ADME, cell-based, Hepatocyte; conditions: read-out: Stabilty
[9] = Volume of distribution at steady state in mouse at 0.8 mg/kg, iv; assay type: ADME, organism-based; conditions: in vivo, read-out: Vdss
Procedure, shortened: (§1)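 Mice received IV 0.8 mpk or PO 13 mpk, the oral dose in 0.5% MC/0.1% Tween 80 vehicle. Parameters came from the respective IV or PO dosing.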

SNU-5 [10] = experiment: Antitumor activity against human SNU-5 cells xenografted in SCID mouse assessed as tumor regression measured 38 days post tumor implantation; assay type: functional
Procedure, shortened: (§2)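 SCID mice carrying SNU-5 tumors were dosed at 3, 10 or 30 mpk. Tumor growth was compared with untreated controls as T/C. Body weight was followed through the dosing regimen.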

[11] = Clearance in rat at 0.9 mg/kg, iv; assay type: ADME, organism-based; conditions: in vivo
Procedure, shortened: (§3)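 Rats received IV 0.9 mpk or PO 2.6 mpk, the oral dose formulated in 0.5% MC/0.1% Tween 80. PK parameters were derived from the IV and PO dosing arms.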

[12] = AUC in mouse at 13 mg/kg, po; assay type: ADME, organism-based; parameters: dose 13 mg/kg; conditions: in vivo; procedure, shortened: as §1
[13] = Volume of distribution at steady state in rat at 0.9 mg/kg, iv; assay type: ADME, organism-based; conditions: in vivo, read-out: Vdss; procedure, shortened: as §3
[14] = Clearance in monkey at 0.9 mg/kg, iv; assay type: ADME, organism-based, Macaca mulatta; conditions: rhesus monkey, in vivo
[15] = Half life in rat at 0.9 mg/kg, iv; assay type: ADME, organism-based; conditions: in vivo; procedure, shortened: as §3
[16] = Volume of distribution at steady state in monkey at 0.9 mg/kg, iv; assay type: ADME, organism-based, Macaca mulatta; conditions: rhesus monkey, in vivo, read-out: Vdss
[17] = Half life in dog at 0.8 mg/kg, iv; assay type: ADME, organism-based, Canis lupus familiaris; conditions: in vivo
Procedure, shortened: (§4)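 For dogs, dosing was IV 0.8 mpk or PO 12 mpk, the oral formulation being 30% PG/10% Solutol/1% HPMC-AS. IV and PO parameters were obtained from the corresponding arms.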

[18] = Oral bioavailability in dog at 12 mg/kg; assay type: ADME, organism-based, Canis lupus familiaris; conditions: in vivo; procedure, shortened: as §4
[19] = Toxicity in human SNU-5 cells xenografted SCID mouse assessed as body weight loss at 30 mg/kg qd; assay type: organism-based; conditions: in vivo; procedure, shortened: as §2
[20] = Half life in monkey at 0.9 mg/kg, iv; assay type: ADME, organism-based, Macaca mulatta; conditions: rhesus monkey, in vivo
[21] = Half life in mouse at 0.8 mg/kg, iv; assay type: ADME, organism-based; conditions: in vivo; procedure, shortened: as §1
[22] = AUC in dog at 12 mg/kg, po; assay type: ADME, organism-based, Canis lupus familiaris; parameters: dose 12 mg/kg; conditions: in vivo; procedure, shortened: as §4
[23] = Cmax in dog at 12 mg/kg, po; assay type: ADME, organism-based, Canis lupus familiaris; parameters: route oral, dose 12 mg/kg; conditions: in vivo; procedure, shortened: as §4
SNU-5 [24] = experiment: Antitumor activity against human SNU-5 cells xenografted in SCID mouse assessed as tumor growth at 10 mg/kg qd measured 38 days post tumor implantation relative to control; assay type: functional; procedure, shortened: as §2
SNU-5 [25] = experiment: Antitumor activity against human SNU-5 cells xenografted in SCID mouse assessed as tumor growth at 3 mg/kg qd measured 38 days post tumor implantation relative to control; assay type: functional; procedure, shortened: as §2
[26] = Cmax in mouse at 13 mg/kg, po; assay type: ADME, organism-based; parameters: route oral, dose 13 mg/kg; conditions: in vivo; procedure, shortened: as §1
[27] = Clearance in mouse at 0.8 mg/kg, iv; assay type: ADME, organism-based; conditions: in vivo; procedure, shortened: as §1
SNU-5 [28] = experiment: Antitumor activity against human SNU-5 cells xenografted in SCID mouse assessed as tumor regression at 30 mg/kg qd measured 38 days post tumor implantation relative to control; assay type: functional; procedure, shortened: as §2
[29] = Cmax in rat at 2.6 mg/kg, po; assay type: ADME, organism-based; parameters: route oral, dose 2.6 mg/kg; conditions: in vivo; procedure, shortened: as §3
[30] = Oral bioavailability in mouse at 13 mg/kg; assay type: ADME, organism-based; conditions: in vivo; procedure, shortened: as §1
[31] = Volume of distribution at steady state in dog at 0.8 mg/kg, iv; assay type: ADME, organism-based, Canis lupus familiaris; conditions: in vivo, read-out: Vdss; procedure, shortened: as §4
[32] = Oral bioavailability in rat at 2.6 mg/kg; assay type: ADME, organism-based; conditions: in vivo; procedure, shortened: as §3
[33] = AUC in rat at 2.6 mg/kg, po; assay type: ADME, organism-based; parameters: dose 2.6 mg/kg; conditions: in vivo; procedure, shortened: as §3
[34] = Clearance in dog at 0.8 mg/kg, iv; assay type: ADME, organism-based, Canis lupus familiaris; conditions: in vivo; procedure, shortened: as §4
[35] = Clearance in rat at 1 mg/kg, iv; assay type: ADME, organism-based; conditions: in vivo
[36] = Half life in rat at 1 mg/kg, iv; assay type: ADME, organism-based; conditions: in vivo

Structure (SMILES): Oc1ccc(Cc2nnc3n2N=C(c2ccc(F)cc2)CS3)cc1
remaining at 0.5 h [5]: 73%
remaining at 0.5 h [6]: 2.6%

Structure (SMILES): Oc1ccc(Cc2nnc3sc(Nc4cccc(Cl)c4)nn23)cc1F
remaining at 0.5 h [8]: 56%

Structure (SMILES): C[C@H](c1ccc2ncccc2c1)c1nnc2sc(-c3cnn(C)c3)nn12
CL free [1]: 5.8 µL/min
IC50 [7]: 7.9 µM
CL free [2]: 7 µL/min
Ratio IC50 (Homo sapiens): 95
Ki [3]: 0.24 µM
IC50 [4]: 0.084 µM

Structure (SMILES): Oc1ccc(Cn2cnc3ncc(-c4ccc(F)cc4)nc32)cc1
remaining at 0.5 h [5]: 51%
remaining at 0.5 h [6]: 56%

Structure (SMILES): Clc1cccc(Nc2nn3c(Cn4ccc5ncccc54)nnc3s2)c1
remaining at 0.5 h [8]: 60%

Structure (SMILES): Oc1ccc(Cc2nnc3ccc(-c4ccc(F)cc4)nn23)cc1
remaining at 0.5 h [5]: 50%
remaining at 0.5 h [6]: 32%

Structure (SMILES): C[C@@H](c1ccc2ncccc2c1)c1nnc2sc(Nc3cnn(C)c3)nn12
IC50 [7]: 3 µM
Ratio IC50 (Homo sapiens): 600
Ki [3]: 0.02 µM
IC50 [4]: 0.005 µM

Further lines, with some results ahead:

CL free [1]: 3.2 µL/min
CL free [2]: 7.4 µL/min
Ki [3]: 0.05 µM
IC50 [4]: 0.03 µM
Structure (SMILES): CC(c1ccc2ncccc2c1)c1nnc2sc(-c3cnn(C)c3)nn12 (racemic)

IC50 [7]: 0.2 µM
IC50 [4]: 0.003 µM
Structure (SMILES): Cc1nn(C)cc1-c1nn2c([C@H](C)c3ccc4ncccc4c3)nnc2s1
Ratio IC50 (Homo sapiens): 67

remaining at 0.5 h [8]: 45%
Structure (SMILES): Clc1cccc(Nc2nn3c(Cc4ccc5ncccc5c4)nnc3s2)c1

IC50 [7]: 0.1 µM
IC50 [4]: 0.003 µM
Structure (SMILES): Cc1nn(C)cc1-c1nn2c([C@@H](C)c3ccc4ncccc4c3)nnc2s1
Ratio IC50 (Homo sapiens): 33

remaining at 0.5 h [8]: 55%
Structure (SMILES): Oc1cccc(Cc2nnc3sc(Nc4cccc(Cl)c4)nn23)c1

remaining at 0.5 h [8]: 63%
Structure (SMILES): Oc1ccc(Cc2nnc3sc(Nc4cccc(Cl)c4)nn23)cc1Cl

remaining at 0.5 h [8]: 64%
Structure (SMILES): Clc1cccc(Nc2nn3c(Cc4ccc5c(c4)OCO5)nnc3s2)c1

Vd [9]: 1 L/kg
clearance [11]: 25 mL/min/kg
AUC [12]: 16 µg/h/mL
Vd [13]: 0.7 L/kg
clearance [14]: 23 mL/min/kg
half-life [15]: 1.4 h
IC50 [7]: 8.07 µM
Vd [16]: 1.2 L/kg
half-life [17]: 3.6 h
bioavailability [18]: 66%
half-life [20]: 2 h
half-life [21]: 1.8 h
AUC [22]: 9.9 µg/h/mL
Cmax [23]: 1300 ng/mL
Cmax [26]: 4800 ng/mL
clearance [27]: 21 mL/min/kg
Cmax [29]: 150 ng/mL
bioavailability [30]: 100%
Vd [31]: 1.6 L/kg
bioavailability [32]: 29%
Ki [3]: 0.021 µM
AUC [33]: 0.6 µg/h/mL
clearance [34]: 14 mL/min/kg
IC50 [4]: 0.004 µM
Structure (SMILES): Cn1cc(Nc2nn3c(C(F)(F)c4ccc5ncccc5c4)nnc3s2)cn1
Activity (SNU-5 [10]): Dose-dependent effect
Activity [19]: Non-Toxic
T/C (SNU-5 [24]): 54.2%
T/C (SNU-5 [25]): 16.6%
Activity (SNU-5 [28]): -23.9%
Ratio IC50 (Homo sapiens): 2020

remaining at 0.5 h [5]: 68%
remaining at 0.5 h [6]: 40%
Structure (SMILES): Oc1ccc(Cc2nnc3sc(Nc4ccccc4)nn23)cc1

CL free [1]: 4.8 µL/min
clearance [35]: 24.5 mL/min/kg
half-life [36]: 1.1 h
CL free [2]: 6.2 µL/min
Structure (SMILES): Cn1cc(-c2nn3c(Cc4ccc5ncccc5c4)nnc3s2)cn1

— ChEMBL document CHEMBL4706768, “Discovery of Potent, Selective Triazolothiadiazole-Containing c-Met Inhibitors” (ACS Med Chem Lett, 2021)
